Test results taken from ChEMBL document CHEMBL3826936, “Alkyne-substituted diminazene as G-quadruplex binders with anticancer activities” (Eur J Med Chem, 2016).
Activity calls are given as the source filed them. The rule behind the calls is not given here.

Experiments:
[1] = Binding affinity to 5'-FAM/3'-TAMRA labeled c-kit2 26-mer G-quadruplex DNA (unknown origin) assessed as change in melting temperature at 4 uM after 12 hrs by TR-FRET assay
Summary of the method: (§1)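 Dual-labeled FAM/TAMRA oligos diluted to 800 nM in 60 mM potassium cacodylate (pH 7.2), annealed 10 min at 85 °C and cooled to room temperature. Mixed 1:1 with ligand at […] in the same buffer. Equilibrated at least 12 h at 4 °C. ΔT1/2 taken as melting temperature with minus without ligand, in triplicate, averaged.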

[2] = Binding affinity to 5'-FAM/3'-TAMRA labeled c-MYC 22-mer G-quadruplex DNA (unknown origin) at 4 uM in presence of 26-mer duplex DNA by TR-FRET assay
[3] = Binding affinity to 5'-FAM/3'-TAMRA labeled F21T 21-mer G-quadruplex DNA (unknown origin) assessed as change in melting temperature at 4 uM after 12 hrs by TR-FRET assay; summary of the method: as §1
[4] = Antiproliferative activity against human PC3 cells after 72 hrs by WST-1 assay; type: functional; conditions: PC-3, 72 h
Summary of the method: (§2)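 Cells seeded in 96-well plates the afternoon before treatment, at numbers keeping them in log-phase growth; about 18 h later, compounds semi-serially diluted in DMSO then growth medium and added. Incubation 72 h, then WST-1 added and plates read after 4 more hours at 37 °C. GI50 derived from curve fits; viability expressed relative to DMSO control.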

[5] = Binding affinity to 5'-FAM/3'-TAMRA labeled k-RAS21R 21-mer G-quadruplex DNA (unknown origin) assessed as change in melting temperature at 4 uM after 12 hrs by TR-FRET assay; summary of the method: as §1
[6] = Binding affinity to 5'-FAM/3'-TAMRA labeled c-MYC 22-mer G-quadruplex DNA (unknown origin) assessed as change in melting temperature at 4 uM after 12 hrs by TR-FRET assay; summary of the method: as §1
MDA-MB-231 [7] = test: Antiproliferative activity against human MDA-MB-231 cells after 72 hrs by WST-1 assay; type: functional; conditions: MDA-MB-231, 72 h; summary of the method: as §2
[8] = Antiproliferative activity against human OVCAR3 cells after 72 hrs by WST-1 assay; type: functional; conditions: OVCAR-3, 72 h; summary of the method: as §2
[9] = Binding affinity to 5'-FAM/3'-TAMRA labeled 26-mer duplex DNA (unknown origin) assessed as change in melting temperature at 4 uM after 12 hrs by TR-FRET assay
[10] = Antiproliferative activity against human bone marrow cells after 72 hrs by WST-1 assay; type: cell-based, Bone marrow cell
Summary of the method: (§3)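 Cells seeded the afternoon before treatment at densities giving log-phase growth; about 18 h later compounds, semi-serially diluted in DMSO then growth medium, were added. After 72 h WST-1 was added, with a further 4 h at 37 °C before plate reading. GI50 values were calculated from the curves. NBM was grown in RPMI; MCR5A was handled per ATCC.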

[11] = Antiproliferative activity against human MCR5A cells after 72 hrs by WST-1 assay; type: cell-based; summary of the method: as §3
[12] = Antiproliferative activity against human PC3 cells assessed as cell viability at 20 uM after 72 hrs by WST-1 assay relative to control; type: functional; conditions: PC-3, 72 h, read-out: Activity; summary of the method: as §2
[13] = Antiproliferative activity against human OVCAR3 cells assessed as cell viability at 20 uM after 72 hrs by WST-1 assay relative to control; type: functional; conditions: OVCAR-3, 72 h, read-out: Activity; summary of the method: as §2
MDA-MB-231 [14] = test: Antiproliferative activity against human MDA-MB-231 cells assessed as cell viability at 20 uM after 72 hrs by WST-1 assay relative to control; type: functional; conditions: MDA-MB-231, 72 h, read-out: Activity; summary of the method: as §2
MDA-MB-231 [15] = test: Binding affinity to c-MYC G-quadruplex DNA in human MDA-MB-231 cells assessed as inhibition of c-MYC protein expression at 111.5 uM incubated for 24 hrs by Western blot analysis relative to control; type: cell-based
Summary of the method: (§4)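 MDA-MB-231 cells were grown in DMEM with 10% heat-inactivated FBS at 37 °C and 5% CO2, then treated with DMSO vehicle or compound for 2, 6 or 24 h. Cells were washed in PBS and lysed in RIPA buffer with protease inhibitors. Blots were probed with anti-c-MYC (1:1000) and HRP anti-rabbit IgG (1:10,000), with β-actin as loading control. Band density is given as percent of vehicle at each time point.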

[16] = Stabilization of c-MYC Pu27 G-quadruplex DNA (unknown origin) assessed as inhibition of Taq polymerase-mediated polymerization/extension of Pu27 and Pu27rev oligomers at 25 uM preincubated for 6 hrs followed by Taq polymerase addition by PCR stop assay
Summary of the method: (§5)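 Each 25 µL PCR mix held 1x buffer, 5 µM template (Pu27, Pu27-13,14 or Pu-mutant) and 5 µM Pu27rev, plus ligand at various concentrations, and was held at 4 °C for 6 h. Then 200 µM dNTPs and 5 U Taq were added. Cycling: 94 °C 3 min, then 20 cycles of 94 °C 30 s, 58 °C 30 s and 72 °C 30 s. Reactions without compound served as control.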

[17] = target: Telomerase reverse transcriptase (Homo sapiens) (UniProt O14746); conditions: MDA-MB-231, 25 uM
[18] = target: Telomerase reverse transcriptase (Homo sapiens) (UniProt O14746); test: Inhibition of telomerase activity in human MDA-MB-231 cells using amplifour TS primer preincubated for 48 to 72 hrs followed by primer addition measured after 30 mins by fluorescence plate reader analysis relative to control; type: cell-based
Summary of the method: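 MDA-MB-231 cells, 2 × 10⁵ per T-25 flask, were treated the next morning with vehicle or compound at 0.5×, 1×, 2× or 4× GI50. After 48 or 72 h they were lysed in CHAPS buffer with RNase inhibitor on ice for 30 min. Lysate (1000 cell-equivalents) went into a fluorescent TRAP reaction at 30 °C for 30 min. TPG units were taken against an internal standard, and inhibition was expressed relative to untreated cells.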

[19] = target: Telomerase reverse transcriptase (Homo sapiens) (UniProt O14746); conditions: MDA-MB-231, 25 uM; remark: listed apart in the source
[20] = Stabilization of c-MYC template Pu27-13,14 mutant DNA (unknown origin) assessed as inhibition of Taq polymerase-mediated polymerization/extension of Pu27-13,14 mutant and Pu27rev oligomers at 10 uM preincubated for 6 hrs followed by Taq polymerase addition by PCR stop assay; summary of the method: as §5
MDA-MB-231 [21] = test: Binding affinity to c-MYC G-quadruplex DNA in human MDA-MB-231 cells assessed as inhibition of c-MYC protein expression at 22.3 uM incubated for 24 hrs by Western blot analysis relative to control; type: cell-based; summary of the method: as §4
[22] = Stabilization of c-MYC template Pu27 mutant DNA (unknown origin) assessed as inhibition of Taq polymerase-mediated polymerization/extension of Pu27 mutant and Pu27rev oligomers at 10 uM preincubated for 6 hrs followed by Taq polymerase addition by PCR stop assay; summary of the method: as §5
MDA-MB-231 [23] = test: Binding affinity to c-MYC G-quadruplex DNA in human MDA-MB-231 cells assessed as inhibition of c-MYC protein expression at 22.3 uM incubated for 6 hrs by Western blot analysis relative to control; type: cell-based; summary of the method: as §4
[24] = Binding affinity to wild type c-MYC 24-mer G-quadruplex DNA (unknown origin) at 4:1 ligand:DNA molar ratio by isothermal titration calorimetry

Sequence of Telomerase reverse transcriptase (Homo sapiens) (O14746 whole entry): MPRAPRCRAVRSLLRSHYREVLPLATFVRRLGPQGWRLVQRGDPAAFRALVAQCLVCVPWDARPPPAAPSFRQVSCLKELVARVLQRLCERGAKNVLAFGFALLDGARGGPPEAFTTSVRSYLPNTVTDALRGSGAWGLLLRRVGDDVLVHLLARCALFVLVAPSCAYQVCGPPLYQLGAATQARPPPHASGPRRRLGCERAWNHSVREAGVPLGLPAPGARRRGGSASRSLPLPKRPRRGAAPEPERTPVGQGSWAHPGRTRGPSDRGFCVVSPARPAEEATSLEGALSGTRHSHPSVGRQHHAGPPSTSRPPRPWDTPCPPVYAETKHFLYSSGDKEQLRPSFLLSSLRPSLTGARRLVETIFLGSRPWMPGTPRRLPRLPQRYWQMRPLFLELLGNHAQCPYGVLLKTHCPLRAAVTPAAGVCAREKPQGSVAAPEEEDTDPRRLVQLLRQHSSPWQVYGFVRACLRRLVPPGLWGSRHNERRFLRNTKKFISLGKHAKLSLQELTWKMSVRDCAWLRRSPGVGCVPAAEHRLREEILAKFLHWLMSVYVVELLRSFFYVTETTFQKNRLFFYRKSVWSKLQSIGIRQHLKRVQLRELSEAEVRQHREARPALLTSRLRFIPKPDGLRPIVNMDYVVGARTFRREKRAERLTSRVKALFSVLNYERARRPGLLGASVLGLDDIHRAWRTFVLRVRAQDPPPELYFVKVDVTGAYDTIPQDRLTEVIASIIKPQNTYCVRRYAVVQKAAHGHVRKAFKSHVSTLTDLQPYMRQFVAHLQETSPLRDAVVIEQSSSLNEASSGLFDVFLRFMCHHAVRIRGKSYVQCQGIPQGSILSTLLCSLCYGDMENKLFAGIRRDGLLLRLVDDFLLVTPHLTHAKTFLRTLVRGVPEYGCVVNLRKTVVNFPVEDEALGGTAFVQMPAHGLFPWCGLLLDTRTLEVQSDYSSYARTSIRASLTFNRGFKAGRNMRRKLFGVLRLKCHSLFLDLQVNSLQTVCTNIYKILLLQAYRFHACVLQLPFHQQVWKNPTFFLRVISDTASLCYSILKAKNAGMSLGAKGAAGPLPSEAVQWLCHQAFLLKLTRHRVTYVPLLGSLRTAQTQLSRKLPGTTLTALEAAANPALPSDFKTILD

Compound | ΔTm [1] [°C] | ΔTm [3] [°C] | ΔTm [5] [°C] | ΔTm [6] [°C] | GI50 (MDA-MB-231 [7]) [µM] | ΔTm [9] [°C] | GI50 [4] [µM] | GI50 [8] [µM] | viability at 20 µM [12] [%] | viability at 20 µM [13] [%] | viability at 20 µM (MDA-MB-231 [14]) [%] | other results
C[n+]1ccc(-c2c3nc(c(-c4cc[n+](C)cc4)c4ccc([nH]4)c(-c4cc[n+](C)cc4)c4nc(c(-c5cc[n+](C)cc5)c5ccc2[nH]5)C=C4)C=C3)cc1 | – | – | – | – | 14.3 | – | 14 | 14.6 | – | – | – | GI50 at 72 h [10]: 16.8 µM; GI50 at 72 h [11]: 15.2 µM
N=C(N)c1ccc(N)cc1 | – | – | – | – | – | – | – | – | ≥ 75 | ≥ 75 | ≥ 75 | –
C[n+]1ccc(-c2c3nc(c(-c4cc[n+](C)cc4)c4ccc([nH]4)c(-c4cc[n+](C)cc4)c4ccc([nH]4)c(-c4cc[n+](C)cc4)c4nc2C=C4)C=C3)cc1 | – | < 5 | 46.7 | 24.1 | – | < 5 | – | – | – | – | – | inhibition (MDA-MB-231 [15]): 100%; inhibition [16]: Active; inhibition [17]: 80%; inhibition [18]: Dose-dependent effect; inhibition [19]: 60%; inhibition [20]: Active; inhibition (MDA-MB-231 [21]): 92%; inhibition [22]: Active; inhibition (MDA-MB-231 [23]): 40%

Now from value to compound, other results behind:

ΔTm [1] [°C] | ΔTm [3] [°C] | ΔTm [5] [°C] | ΔTm [6] [°C] | GI50 (MDA-MB-231 [7]) [µM] | ΔTm [9] [°C] | Compound | GI50 [4] [µM] | GI50 [8] [µM] | viability at 20 µM [12] [%] | viability at 20 µM [13] [%] | viability at 20 µM (MDA-MB-231 [14]) [%] | other results
6.4 | < 5 | 3.7 | 7.1 | 9.5 | < 5 | N=C(N)c1ccc(/N=N/Nc2cccc(C#Cc3ccccc3)c2)cc1 | 5.8 | 6.5 | – | – | – | Activity [2]: inactive
5.48 | < 5 | 15 | 8.8 | – | < 5 | N=C(N)c1ccc(/N=N/Nc2cccc(-c3ccccc3)c2)cc1 | – | – | ≥ 75 | ≥ 75 | ≥ 75 | –
6.4 | < 5 | 6.4 | 7.1 | – | < 5 | N=C(N)c1ccc(/N=N/Nc2ccccc2)cc1 | – | – | ≥ 75 | ≥ 75 | ≥ 75 | –
7.68 | < 5 | 4.2 | 7 | 23.2 | < 5 | C#Cc1ccccc1N/N=N/c1ccc(C(=N)N)cc1 | > 50 | > 25 | – | – | – | Activity [24]: Active
6.58 | < 5 | 4.3 | 6.1 | – | < 5 | N=C(N)c1ccc(/N=N/Nc2ccncc2)cc1 | – | – | ≥ 75 | ≥ 75 | ≥ 75 | Activity [2]: inactive
